Screens: PubChem, The Scripps Research Institute Molecular Screening Center
HTRA1 inhibitor = HTRA1 serine protease inhibitors, primary screen, biochemical, fluorescence polarization, HTS; Q92743; recombinant HTRA1, FP-rhodamine activity-based probe; inhibition, % at 5.96 µM; actives 0.5% (n = 340,000); AID 504803, 2011; in the data active = inhibition above about 36%;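 note: 0% = enzyme with DMSO and 100% = wells lacking enzyme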
mABHD4 FP = ABHD4 inhibitors, primary screen, biochemical, fluorescence polarization, mouse; actives 0.54% (n = 370,000); purified mABHD4, FP-Rh probe fluorescence polarization; (Lyso)-N-acylphosphatidylethanolamine lipase (Mus musculus), Q8VD66; inhibition, % at 8.92 µM;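 active = inhibition exceeding the mean over every tested compound plus 3 SD, cut at about 30% in these data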;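 note: 0% = plate median of compound wells and 100% = S159A mutant with DMSO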
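Assay system: wild-type mouse ABHD4 protein; compound: single nominal dose of 8.92 µM, 0.89% DMSO final; schedule: 45 min + 60 min at 25 °C; measured by: FP readout, ex 525 nm / em 598 nm; evaluation: % inhibition of FP-Rh probe binding versus controls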
TCR-CD3 inh = inhibitors of human TCR-CD3 interaction, primary screen, biochemical, fluorescence, TAMRA-labeled TCR probe | inhibition, % at 9.4 µM | actives 0.37% (n = 360,000);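 note: recombinant mutant TCR 2C K166C tagged with TAMRA read by polarization; 0% = receptor in buffer alone and 100% = receptor with positive control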
DDE Tn7 FP inh = inhibitors of Tn7 peptide binding to fibrin DD(E), primary screen, biochemical, fluorescence polarization, human fibrin, Tn7 probe; Fibrinogen beta chain (Homo sapiens), P02675; FP displacement of FITC-Tn7 peptide from fibrin DD(E); 0% = median of compound wells per plate; inhibition, % at 8.3 µM; actives 0.13% (n = 370,000); AID 720508, 2013;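 active = inhibition above the mean of compounds falling within the control limits plus 3 SD of them, cut at about 14% in these data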;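 note: 0% = plate median of compound wells and 100% = 10 µM Aha-Tn7 peptide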
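System: human fibrin DD(E); quantity: Fibrin-DD(E) at 2 µM final; also added: fluorescent Tn7 probe at 0.1 µM; compound dosing: single nominal test concentration of 8.3 µM per compound; schedule: 10 min preincubation, 3 h with tracer, room temperature; detection: fluorescence polarization of the labelled Tn7 tracer; repeats: one replicate per compound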
DDE Tn6 FP inh = inhibitors of Tn6 peptide binding to fibrin DD(E), primary screen, biochemical, fluorescence polarization, human fibrin, Tn6 probe | Fibrin DD(E) TRITC-Tn6 fluorescence polarization displacement | inhibition, % at 8.3 µM | actives 0.21% (n = 370,000) | Fibrinogen beta chain (Homo sapiens), P02675 | AID 720509, 2013;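 active = inhibition above a per-campaign cutoff: mean of compounds within control limits plus 3 SD, cut at about 15% in these data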;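 note: 0% = median of all compound wells on the plate and 100% = blocking peptide control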
SIAE inh = human SIAE inhibitors, primary screen, biochemical, fluorescence polarization, FP-Rh probe, 1536-well HTS | Sialate O-acetylesterase (Homo sapiens), Q9HAT2 | SIAE FP-Rh probe binding | inhibition, % at 9.66 µM | actives 0.69% (n = 370,000) | AID 1053197, 2014;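 active = inhibition above a cutoff: mean of compounds within the control limits plus 3 SD of those, cut at about 17% in these data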;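 note: 0% = plate median of compound wells and 100% = probe without SIAE protein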
Target sequence (Q9HAT2 whole entry, looked up): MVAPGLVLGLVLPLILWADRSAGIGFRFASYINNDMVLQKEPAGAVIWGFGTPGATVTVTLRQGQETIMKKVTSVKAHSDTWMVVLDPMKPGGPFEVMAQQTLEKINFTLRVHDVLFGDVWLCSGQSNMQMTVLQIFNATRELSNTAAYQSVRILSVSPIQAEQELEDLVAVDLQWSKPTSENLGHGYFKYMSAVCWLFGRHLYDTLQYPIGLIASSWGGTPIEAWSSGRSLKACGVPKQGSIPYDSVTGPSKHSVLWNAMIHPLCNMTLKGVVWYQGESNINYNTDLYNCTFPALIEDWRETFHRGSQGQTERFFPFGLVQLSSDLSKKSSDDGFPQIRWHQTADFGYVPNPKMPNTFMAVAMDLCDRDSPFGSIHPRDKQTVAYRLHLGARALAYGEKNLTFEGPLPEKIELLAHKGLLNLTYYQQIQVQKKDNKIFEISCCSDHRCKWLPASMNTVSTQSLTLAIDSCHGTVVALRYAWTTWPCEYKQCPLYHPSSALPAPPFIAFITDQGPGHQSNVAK
HTRA1 inh conf = HTRA1 protease inhibitors, retest, confirmation, biochemical, fluorescence polarization | recombinant HTRA1, FP-rhodamine activity-based probe | shares compounds with HTRA1 inhibitor | actives 66% (n = 1,600) | inhibition, % at 5.96 µM;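 active = mean inhibition over three repeats above a set limit taken from the earlier primary screen, cut at about 37% in these data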;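 note: 0% = HTRA1 with DMSO and 100% = wells lacking HTRA1; inhibitors block probe binding so polarization drops and inhibition rises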
BSA probe FL = compounds interfering with TAMRA-BSA probe, counter-screen for TCR-CD3 interaction inhibitor project, biochemical, fluorescence, TAMRA-labeled BSA | shares compounds with TCR-CD3 inh | TAMRA-labeled BSA probe fluorescence counterscreen | inhibition, % at 9.4 µM | actives 10% (n = 1,200); in the data active = inhibition above about 23%;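 note: 0% = buffer low control and 100% = reference high control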
TCR-CD3 inh conf = TCR-CD3 interaction inhibitors, retest, confirmation, biochemical, fluorescence, TAMRA-labeled TCR probe; inhibition, % at 9.4 µM; TAMRA-labeled TCR probe fluorescence binding assay; shares compounds with TCR-CD3 inh; actives 48% (n = 1,200)
Tn6 DDE ctr = DD(E)-Tn6 binding inhibition, counter-screen. shares compounds with DDE Tn6 FP inh. Fibrin DD(E), TRITC-Tn6 fluorescence polarization displacement; 0% = median of compound wells, not DMSO. actives 2% (n = 680). AID 720621. inhibition, % at 8.3 µM;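 active = inhibition above the mean of test compounds lying between the control limits plus 3 SD of those, cut at about 14% in these data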;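 note: 0% = median of compound wells and 100% = wells with Aha-Tn7 blocking peptide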
DDE Tn6 confirm = inhibitors of Tn6 peptide binding to fibrin DD(E), confirmation, biochemical, fluorescence polarization, human fibrin, Tn6 probe. shares compounds with DDE Tn6 FP inh. FP displacement of TRITC-Tn6 peptide from DD(E); 0% = per-plate median of test wells. inhibition, % at 8.3 µM. actives 10% (n = 680);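 active = inhibition above the mean of compounds lying within the control limits plus 3 SD, cut at about 16% in these data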;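 note: 100% = high control wells holding a competing inhibitor peptide at 10 µM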
mABHD4 conf = ABHD4 inhibitors, retest, confirmation, biochemical, fluorescence polarization, mouse; shares compounds with mABHD4 FP; purified mABHD4, FP-Rh probe fluorescence polarization; inhibition, % at 8.92 µM; actives 55% (n = 1,800); AID 720658, 2013;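 active = mean inhibition across replicates above the hit cutoff set in the primary screen, cut at about 30% in these data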;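 note: 0% = wild-type ABHD4 with DMSO and 100% = catalytically dead S159A mutant with DMSO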
SIAE confirm = human SIAE inhibitors, retest, confirmation, biochemical, fluorescence polarization, FP-Rh probe, triplicate. actives 13% (n = 2,300). inhibition, % at 9.66 µM. SIAE FP-Rh activity-based probe. shares compounds with SIAE inh. AID 1117263, 2014;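 active = mean inhibition of the replicates above the hit cutoff set in the primary screen, cut at about 17% in these data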;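 note: 0% = SIAE with DMSO and probe and 100% = probe without SIAE; inhibitors lower polarization as more probe stays unbound to SIAE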
The depositor's hits bear a star; x = no result given; + = active, no number. Sampled rows, rich in hits. Any-hit rate of the full collection: about 1.8%. Cut-off read from the data, not from the text of the source, unless noted: active = inhibition above about 19%; inactive = the rest.

SMILES	HTRA1 inhibitor	mABHD4 FP	TCR-CD3 inh	DDE Tn7 FP inh	DDE Tn6 FP inh	SIAE inh	HTRA1 inh conf	BSA probe FL	TCR-CD3 inh conf	mABHD4 conf	SIAE confirm	others
CCOc1ccccc1-n1c(O)c(C=NCCCn2ccnc2)c(=O)[nH]c1=O	-2.4	3.7	-3.4	-7.8	3.4	-5.4	x	x	x	x	x
CCN(CC)c1ccc(N=Cc2c(O)n(-c3cc(OC)ccc3OC)c(=O)[nH]c2=O)cc1	45.7*	65.3*	8.9	-5.2	-0.2	24.6*	14.2	x	x	3.7	5.4
OCCNc1c2c(nc3ccccc13)CCCC2	1.5	2.1	-2.1	-1.3	-9.8	5.9	x	x	x	x	x
CNc1ccc2nc3ccccc3[n+](C)c2c1	114.9*	118.6*	+	-0.6	+	108.0*	101.4*	+	184.2*	101.3*	113.3*	Tn6 DDE ctr=-7.6;DDE Tn6 confirm=94.2*
C[n+]1c2ccccc2nc2ccc(NCCO)cc21	85.8*	96.9*	195.8*	-0.9	+	60.4*	86.5*	176.9*	138.8*	62.5*	67.6*	Tn6 DDE ctr=0.8;DDE Tn6 confirm=122.2*
NC(N)=N/N=C/c1ccc(N(c2ccccc2)c2ccccc2)cc1	45.5*	42.4*	-4.0	-3.8	-9.7	21.7*	59.7*	x	x	71.0*	36.0*
C=C(C=O)CC1CC(O)[C@]2(C)OC3CC4OC5C[C@]6(C)O[C@]7(C)CCC8OC9C[C@]%10(C)OC%11C(C)=CC(=O)OC%11CC%10OC9C[C@@H](C)C8OC7CC6O[C@]5(C)C/C=C\C4OC3CC2O1 (some centres undefined)	x	-6.0	x	7.0	3.7	3.0	x	x	x	x	x
O=C(CF)NC(NC(=S)Nc1ccccc1O)C(Cl)(Cl)Cl (centres undefined)	-4.6	6.8	-2.9	-2.3	-1.1	5.8	x	x	x	x	x
CN(C)C1C(=O)C(C(N)=O)=C(O)C2(O)C(=O)C3=C(O)c4c(O)cccc4C(C)(O)C3C(O)C12 (centres undefined)	56.3*	67.2*	25.0*	-4.5	-14.6	12.4	8.1	-1.2	7.4	18.4	x
